# Calls of active or inactive are those of the source. The rule behind the calls is not given here.
# Biological target: T1, Human immunodeficiency virus type 1 reverse transcriptase (Human immunodeficiency virus 1, UniProt Q72547)
# Assay: Inhibition of recombinant His-tagged wild-type HIV-1 group M subtype B BH10 reverse transcriptase-associated RNase H activity harboring p66/p51 hetrodimer expressed in Escherichia coli M15 using GTTTTCTTTTCCCCCCTGAC-30 fluorescein/50-CAAAAGAAAAGGGGGGACUG-30 Dabcyl RNA/DNA template-primer as substrate incubated for 1 hr by multilabel counter plate reader analysis
# Conditions: not given
# Summary of the method: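 His-tagged p66/p51 RT was expressed in E. coli M15, with mutations placed in p66 by site-directed mutagenesis. The mix held 50 mM Tris HCl pH 7.8, 6 mM MgCl2, 1 mM DTT, 80 mM KCl, 250 nM fluorescein/Dabcyl RNA/DNA hybrid and serial compound dilutions, with no preincubation. Reactions were started with enzyme (wt, R448A, K451A 20 ng; K540A 40 ng; N474A 500 ng), run 1 h at 37 °C and read at 490/528 nm. Duplicates were repeated at least twice; IC50 is mean ± SD.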
row,SMILES,IC50 [µM]
1,CCOC(=O)c1cn(Cc2ccc(F)cc2)c2ccc(OC)cc2c1=O,> 100
2,COc1ccc2c(c1)c(=O)c(C(=O)O)cn2Cc1ccc(F)cc1,> 100
3,CCOC(=O)c1cn(Cc2ccc(F)cc2)c2ccc(S(C)(=O)=O)cc2c1=O,> 100
4,CCOC(=O)c1cn(Cc2ccc(F)cc2)c2ccc(C#N)cc2c1=O,> 100
5,CCOC(=O)c1cn(Cc2ccc(F)cc2)c2ccc(OCc3ccc(-c4ccccc4)cc3)cc2c1=O,> 100
6,O=C(O)c1cn(Cc2ccc(F)cc2)c2ccc(C(F)(F)F)cc2c1=O,> 100
7,N#Cc1ccc2c(c1)c(=O)c(C(=O)O)cn2Cc1ccc(F)cc1,> 100
8,CCOC(=O)c1cn(Cc2ccc(F)cc2)c2ccc(OCCCN(C)C)cc2c1=O,> 100
9,CCOC(=O)c1cn(Cc2ccc(F)cc2)c2ccc(O)cc2c1=O,> 100
10,O=C(O)c1cn(Cc2ccc(F)cc2)c2ccccc2c1=O,> 100

# Biological target: T1, Human immunodeficiency virus type 1 reverse transcriptase
# Assay: Inhibition of HIV-1 reverse transcriptase associated RNA-dependent DNA polymerase activity using poly(A)-oligo(dT) as template/primer incubated for 30 mins by multilabel counter plate reader analysis
# Conditions: not given
row,SMILES,IC50 [µM]
1,O=C(/C=C/c1ccc2c(c1)c(=O)c(C(=O)O)cn2Cc1ccc(F)cc1)c1ccccc1,> 100

# Biological target: Human immunodeficiency virus type 1 integrase (Human immunodeficiency virus 1, UniProt Q7ZJM1)
# Sequence (Q7ZJM1 whole entry): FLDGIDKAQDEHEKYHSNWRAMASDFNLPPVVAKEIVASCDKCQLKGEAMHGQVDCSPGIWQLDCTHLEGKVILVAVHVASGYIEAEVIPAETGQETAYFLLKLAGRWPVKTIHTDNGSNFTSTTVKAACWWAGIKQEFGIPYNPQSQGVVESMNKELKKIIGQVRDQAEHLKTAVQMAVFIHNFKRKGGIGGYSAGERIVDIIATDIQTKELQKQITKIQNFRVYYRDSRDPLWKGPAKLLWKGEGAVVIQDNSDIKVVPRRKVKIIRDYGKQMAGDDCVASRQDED
# Assay: Inhibition of recombinant His-tagged HIV-1 NL4-3 integrase expressed in Escherichia coli BL21 pLys using GTGTGGAAAATCTCTAGCA/ACTGCTAGAGATTTTCCACAC as DNA substrate incubated for 2 hrs by densitometric analysis
# Conditions: not given
row,SMILES,IC50 [µM]
1,O=C(O)c1cn(Cc2ccc(F)cc2)c2ccc(OCc3ccc4c(c3)OCO4)cc2c1=O,> 100
2,O=C(O)c1cn(Cc2ccc(F)cc2)c2ccc(OCc3cccc4ccccc34)cc2c1=O,> 100
3,CCOC(=O)c1cn(Cc2ccc(F)cc2)c2ccc(C(C)=O)cc2c1=O,> 100
4,CC(=O)c1ccc2c(c1)c(=O)c(C(=O)O)cn2Cc1ccc(F)cc1,> 100
5,O=C(O)c1cn(Cc2ccc(F)cc2)c2ccc(OCc3ccc(-c4ccccc4)cc3)cc2c1=O,> 250
6,CCOC(=O)/C=C/C(=O)/C=C/c1cccn1Cc1ccccc1Cl,> 100
7,O=C(O)c1cn(Cc2ccc(F)cc2)c2ccc(OCc3cccc(Cl)c3Cl)cc2c1=O,> 100

# Tested on: not listed separately
# Assay: Selectivity index, ratio of CC50 for cytotoxicity against human HeLa-CD4-LTR-beta-gal cells to EC50 for antiviral activity against HIV 1 infected in human HeLa-CD4-LTR-beta-gal cells
# Assay type: toxicity, cell-based
# Conditions: read-out: Ratio CC50/EC50
# Summary of the method: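 Selectivity index is CC50/EC50. Both values come from HeLa-CD4-LTR-β-gal cells at 24 h. EC50 is from β-galactosidase readout after infection with in-house HIV-1 (H9-laï coculture). CC50 is from the CellTiter 96 AQueous One proliferation assay.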
row,SMILES,selectivity ratio
1,CCOC(=O)/C=C/C(=O)/C=C/c1cccn1Cc1ccccc1Cl,> 13.7

# Tested on: not listed separately
# Assay: Metal chelating activity assessed as Mg2+-compound complex formation at 3.8 x 10^-5M by UV-visible spectrophotometric titration analysis
# Conditions: dose 3.8 10^-5M
# Summary of the method: (§1)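 Compound in absolute ethanol, titrated with MgCl2 stock solutions (4 10–5 to 0.2 M, diluted in ethanol). UV–vis spectra were recorded from 230 to 370 or 600 nm against ethanol in a 1 cm quartz cuvette, in triplicate. Stoichiometry was found by Job's method using equimolar metal/ligand mixtures. ΔA was plotted against ligand mole fraction, and the maximum was located by linear regression.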
row,SMILES,Activity
1,O=C(O)c1cn(Cc2ccc(F)cc2)c2ccc(OCc3cccc4ccccc34)cc2c1=O,Active

# Tested on: not listed separately
# Assay: Metal chelating activity assessed as Mg2+-compound complex formation at 4.1 x 10^-5 M by UV-visible spectrophotometric titration analysis
# Conditions: dose 4.1 10^-5M
# Summary of the method: as §1
row,SMILES,Activity
1,CCOC(=O)c1cn(Cc2ccc(F)cc2)c2ccc(OCc3cccc4ccccc34)cc2c1=O,Active
